Test results reported in PMC6239893 (Nature chemical biology, 2018).

Legend:
[1] = system: ai5γ intron with short exons (SE RNA); assay: Radioanalytic self-splicing assay; type: biochemical, S. cerevisiae; conditions: relative to lead compound; IC50 and Ki assays
Summary of the method: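 Internally ³²P-labelled ai5γ precursor with short exons (2 nM) self-spliced at 30 °C with a range of test compound concentrations. Buffer was 50 mM MOPS pH 7.5, 8 mM MgCl₂, 100 mM KCl. First-order splicing rates were fitted to k_obs = k_max/(1+[I]/K_i) to give K_i. Each determination was repeated 2–4 times; mean ± s.e.m.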

[2] = system: COX1 aI5γ group II intron; assay: Analysis of splicing in S. cerevisiae by qRT-PCR; type: cell-based; conditions: S. cerevisiae in YPGE, 4 h; 19 64 μg/mL, 18 32 μg/mL, 12 32 μg/mL, 3 64 μg/mL
[3] = system: ai5γ group II intron (D135 ribozyme); assay: Fluorescent D135 ribozyme cleavage assay; type: biochemical, S. cerevisiae; conditions: compared with the parental molecule 7
[4] = system: S. cerevisiae wild-type (NP40–36a) and intronless (XPM46) strains; assay: S. cerevisiae growth assays, wild-type vs mtDNA intronless strain; type: cell-based; conditions: YPGE medium, 64 or 128 μg/mL
Summary of the method: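 Wild-type NP40–36a and mtDNA intronless XPM46 strains were grown overnight with shaking to mid-log phase in YPGE at 30 °C. Equal cell numbers were serially diluted 1:5 and plated on YPD or YPGE. Plates held DMSO or test compound at 64 or 128 µg/mL final. Plates grew at 30 °C for 1 day (YPD), 2 days (YPGE with DMSO) or 18 days (YPGE with compound). Done twice.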

O=C1/C(=C/c2ccc(O)c(O)c2)Oc2cc(O)cc(O)c21 [Compound 2]
In vitro inhibitory activity in SAR (in words) [1]: inactivated

O=C1/C(=C/c2cc(O)cc(O)c2)Oc2cc(O)cc(O)c21 [Compound 3]
Splicing of COX1 aI5γ group II intron in vivo (unspliced precursor, qRT-PCR) [2]: inactive

O=C(c1cc(O)c(O)c(O)c1)c1cc2ccccc2o1 [Compound 9]
Increase in in vitro potency [3]: 2 fold

COc1ccc(CNC(=O)c2cc(O)c(O)c(O)c2)cc1OC [Compound 10]
In vitro inhibitory activity in SAR (in words) [1]: substantial loss of activity

CCCCNS(=O)(=O)c1ccc(-c2ccc(-c3nc(-c4cc(O)c(O)c(O)c4)cs3)cc2)cc1 [Compound 11]
In vitro inhibitory activity in SAR (in words) [1]: substantial loss of activity

Cc1ccncc1-c1ccc2oc(C(=O)c3cc(O)c(O)c(O)c3)cc2c1 [Compound 12]
Splicing of COX1 aI5γ group II intron in vivo (unspliced precursor, qRT-PCR) [2]: inhibit splicing

CC(=O)c1ccc(-c2ccc3oc(C(=O)c4cc(O)c(O)c(O)c4)cc3c2)cc1 [Compound 18]
Splicing of COX1 aI5γ group II intron in vivo (unspliced precursor, qRT-PCR) [2]: inhibit splicing | Growth of intronless strain versus wild-type strain in presence of compound [4]: much more resistant
